{"source": "paper PMC6904838", "about": "(International Journal for Parasitology: Drugs and Drug …, 2019)", "key": {"HepG2 cytotoxicity": {"assay": "HepG2 cytotoxicity", "assay_type": "cell-based", "conditions": "human, HepG2 cells (ATCC HB-8065)", "outline": "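HepG2 human hepatocarcinoma cells in Glutamax DMEM with 10% FBS and penicillin/streptomycin, seeded and held at 37 °C under 5% CO2. Serial dilutions of test compound (0.01–200 μM) added, viability read after 72 h by Alamar Blue per manufacturer's protocol. CC50 derived by non-linear fitting of viability versus concentration.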"}, "[1]": {"tested_on": "L. infantum promastigotes", "assay": "In vitro assay on iRFP-L. infantum promastigotes", "assay_type": "cell-based, Leishmania infantum", "outline": "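iRFP-expressing L. infantum BCN150 promastigotes at 1 × 10^6 cells/mL in supplemented M199 (25 mM HEPES pH 6.9, 10% FBS). DMSO stocks were diluted in M199 to 0.01–200 μM final, with 72 h exposure at 26 °C. Viability was read as 713 nm infrared fluorescence, in triplicate. EC50 came from nonlinear fits. SIp = HepG2 72 h Alamar Blue CC50 / promastigote EC50.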"}, "L. infantum amastigotes": {"tested_on": "L. infantum amastigotes", "assay_type": "cell-based, Leishmania infantum", "outline": "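Female BALB/c mice were infected intraperitoneally with 10^8 iRFP-expressing metacyclic promastigotes. After five weeks, spleen cells were collagenase-dispersed into RPMI with 10% FBS and exposed to test compound (0.01–200 μM) at 37 °C, 5% CO2. After 72 h, amastigote viability was read by infrared fluorescence at 713 nm, and EC50 came from a nonlinear fit. HepG2 CC50 (Alamar Blue, 72 h, 0.01–200 μM) was divided by this EC50.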"}}}
{"molecule": "CCCCCCCCCCCCCCCCOP(=O)([O-])OCC[N+](C)(C)C", "note": "[MTF, Miltefosine]", "values": [{"measurement": "CC50 at 72 h", "setting": "HepG2 cytotoxicity", "value": "50.4 ± 4.3", "unit": "µM"}, {"measurement": "SIp: Selectivity Index for promastigotes (CC50 HepG2/EC50 promastigotes)", "setting": "[1]", "value": 8.5}, {"measurement": "SIa: Selectivity Index for amastigotes (CC50 HepG2/EC50 amastigotes)", "setting": "L. infantum amastigotes", "value": 21}]}
